Screening results as filed in PubChem.
PostGolgi ctrl – inhibits growth of the yeast control strain | efflux-deficient yeast background strain, growth absorbance A615, 16 h | inhibition, % at 10 µM | 5% of 98,000 active | AID 738
Cav3 T inh – inhibitors of human Cav3.2 T-type calcium channel; 4% of 100,000 active; Cav3.2-expressing cells, Fluo-4 calcium fluorescence FDSS; hits give low values; B-score at 10 µM; O95180; AID 449739;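 active = single-dose well whose peak fluorescence ratio is a statistical outlier from its plate by either plate-standardised score or position-corrected B-score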
PostGolgi yeast – growth inhibition of a yeast mutant, post-Golgi transport screen. post-Golgi transport phenotypic cell assay. inhibition, % at 10 µM. 0.9% of 98,000 active. AID 739;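 also: yeast cells grown in 1536-well plates; yeast grown about 18 h at 30C before absorbance read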
Ecoli WT expand – blocks growth of wild type E. coli BW25113; OD600 absorbance; growth inhibition, % at 100 µM; 0.15% of 98,000 active; AID 710;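 active = growth inhibition above about 50% at one test dose, limit read from the data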;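 also: growth measured after 20 h incubation at 37 °C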
tolC growth inh – E. coli tolC mutant growth inhibition; E. coli BW25113 tolC mutant growth, OD615; 2.2% of 65,000 active; growth inhibition, % at 10 µM (by protocol);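 active = growth inhibition at or above a cutoff equal to the mean over every tested compound plus 3 SD, cut at about 60% in these data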;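 also: growth measured after 20 h incubation at 37 °C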
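Test system: E. coli BW25113 ΔtolC::kan bacteria | Medium: Kanamycin-containing LB broth (50 µg/mL) | Dosing: One dose of 10 µM final | Times: 20 h incubation with compound, 37 °C | Detection: Optical density read at 615 nm | Read-out basis: Percent growth inhibition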
* hit, by the source's call; . = no result shown. An excerpt weighted towards active compounds, which were near 8.4% of everything screened. Rule as the data show it, unless noted: active = inhibition above about 30%; inactive = the rest.

SMILES | PostGolgi ctrl | Cav3 T inh | PostGolgi yeast | Ecoli WT expand | tolC growth inh
O=C1CCCc2[nH]nc(-c3cccnc3)c21 | 2.3 | -0.0197 | 2.6 | 5.0 | -25.9
O=C(CCc1ccc(S(=O)(=O)NCCc2ccccc2)cc1)Nc1ccc2c(c1)OCO2 | -2.6 | 0.989 | -8.2 | 4.0 | .
C=CCc1ccc(OCC(O)CO)c(OC)c1 (configuration not stated) | 6.8 | . | 2.8 | 2.0 | .
COc1ccc(Cl)cc1S(=O)(=O)N1CCN(c2ccc(F)cc2)CC1 | 23.1 | -3.66* | -8.5 | -12.0 | 53.9
O=C(O)CCCC(=O)Nc1cccc(-c2nc3ccccc3[nH]2)c1 | 30.6* | -0.46 | 1.6 | 1.0 | -6.2
O=C(Nc1cc(C(F)(F)F)ccc1Cl)C1CCN(c2nnc(-n3cccc3)s2)CC1 | 39.3* | -1.92 | 6.0 | -3.0 | 7.7
Cc1sc2ncn(CC(=O)OC(C)C(=O)NC(C)(C)C)c(=O)c2c1C (configuration not stated) | 10.1 | -0.237 | 0.8 | -1.0 | 1.6
O=S(=O)(c1cccs1)N1CCCc2ccccc21 | 6.7 | -0.207 | -11.4 | 9.0 | 5.0
O=C(CSc1nc(N2CCCCC2)nc(N2CCCCC2)n1)c1ccccc1 | 4.9 | -4.22* | 2.4 | -6.0 | 10.8
Cc1ccc(C(=O)N2CCN(c3cccc(Cl)c3)CC2)cc1C | 25.9 | -2.11 | 0.3 | -13.0 | 67.6*
Cc1ccc(CN(C(=O)Cn2nnc3ccccc32)C(C(=O)NCc2ccco2)c2ccc(C)o2)cc1 (configuration not stated) | . | -0.709 | . | . | .
CCc1c(C)nc(/N=C(/NC(=O)c2ccccc2)Nc2ccccc2OC)[nH]c1=O | . | . | . | . | -14.7
CC1=NN(C(N)=S)C(=O)C1N=Nc1c(C)cc(C)cc1C (configuration not stated) | 32.1* | -0.0559 | 10.6 | -2.0 | .
Cc1cccc(NC(=O)Cn2nnc(-c3ccc(CN4CCCC4)cc3)n2)c1C | 7.6 | -2.62 | 13.1 | 3.0 | -8.2
CC1=C(C(=O)OC2CCCCCCC2)C(c2cccc(O)c2)NC(=O)N1 (configuration not stated) | 12.7 | -3.63 | -4.8 | 14.0 | 65.0*
Cc1ccc(Cl)cc1NC(=O)COC(=O)C1CCCC1 | 10.9 | -0.857 | 1.2 | 0.0 | 6.7
CC(C)(C)c1cc(C(C)(C)C)cc(S(=O)(=O)CCc2ccccn2)c1 | 17.7 | -6.85* | 9.0 | -7.0 | .
O=C(NCCN1C(=O)CCC1=O)c1ccncc1 | 4.3 | 0.233 | 17.9 | -2.0 | -17.1
OCCN(Cc1ccccc1)Cc1ccc(Cl)cc1Cl | 15.0 | -1.37 | 3.4 | 14.0 | .
CCOC(=O)c1c(C)[nH]c(C(=O)CN2C(=O)NC(C)(c3ccc(C)cc3)C2=O)c1C (configuration not stated) | . | -3.26 | . | . | 19.7
Cc1ccc(-c2nc(NC(=O)CSc3ccc4ccccc4n3)ns2)cc1 | . | -0.368 | . | . | .
O=S(=O)(Nc1ccc(N2CCOCC2)cc1)c1ccc2ccccc2c1 | 47.9* | . | 4.1 | -14.0 | .
COc1ccc(-c2ccc(S(=O)(=O)n3nc(OC(=O)c4cccs4)cc3N)cc2)cc1 | . | 0.0153 | . | . | .
CCOC(=O)c1ccc(N2C(=O)CC(N(Cc3ccc4c(c3)OCO4)C(=O)Nc3ccccc3)C2=O)cc1 (configuration not stated) | 12.8 | -3.88 | -5.1 | 4.0 | .
Cc1ccc(Cl)cc1NC(=O)COC(=O)C12CC3CC(CC(C3)C1)C2 | 35.7* | -0.05 | 11.7 | 3.0 | .
SMILES | PostGolgi ctrl | Cav3 T inh | PostGolgi yeast | Ecoli WT expand | tolC growth inh
CC(Sc1nnc(-c2cccnc2)n1-c1ccccc1)C(=O)NCc1ccc2c(c1)OCO2 (configuration not stated) | 8.6 | 0.745 | -1.1 | -2.0 | .
C=CCn1cnc2c(c1=O)c1nc3ccccc3nc1n2/N=C/c1cc(OC)c(OC)c(OC)c1 | 2.1 | -2.98 | 20.3 | 4.0 | 77.2*
CCNc1nc(SC(C)C(=O)OC)nc(N2CCOCC2)n1 (configuration not stated) | 10.2 | 0.0476 | 14.5 | 1.0 | -0.5
CCn1c(SCC(=O)OCC(=O)N2c3ccccc3NC(=O)C2(C)C)nnc1-c1ccco1 | 2.2 | -0.334 | 23.1 | 4.0 | -10.2
O=C1NC2CCc3nc4ccccc4c(=O)n3C2=Nc2ccccc21 (configuration not stated) | . | -2.14 | . | . | .
CCCN(CCC)S(=O)(=O)c1ccc(NC(=O)c2cc(C(=O)OC)cc([N+](=O)[O-])c2)cc1 | 0.5 | -0.144 | -6.6 | -5.0 | .
Cc1ccccc1NC(=O)/C(=C/c1ccccc1)c1ccccc1 | 31.4* | -4.78* | -2.9 | 1.0 | .
CN1C(=O)/C(=C/c2cc(N=Nc3ccccc3)ccc2O)SC1=S | 25.2 | 0.356 | 3.9 | -22.0 | .
COc1ccc(OC)c(CN2CCN(C(=O)c3cccs3)CC2)c1 | 2.4 | -0.526 | 4.7 | 4.0 | -8.8
CCOC(=O)C(C)n1cnc2c(nnn2Cc2ccc(C)cc2)c1=O (configuration not stated) | 2.7 | 0.0883 | 1.9 | 2.0 | -1.4
O/N=C/c1cn(-c2ccccc2)nc1-c1ccc2c(c1)OCCO2 | 31.4* | -0.16 | 7.8 | 10.0 | .
CCOc1cc(S(=O)(=O)NCc2ccccc2)ccc1F | 19.1 | -0.3 | -8.6 | 0.0 | 6.1
CCCCCCC(=O)N1CCC(c2nc3c(nnn3Cc3ccccc3Cl)c(=O)[nH]2)CC1 | 8.4 | -2.23 | -4.1 | 2.0 | 100.0*
Cc1ccc(S(=O)(=O)N(C)CCCC(=O)Nc2ccccn2)cc1 | . | . | . | . | -13.9
COc1cccc(NC(=O)c2ccc(CN3CCN(c4ccccc4)CC3)cc2)c1 | -3.7 | -5.42* | 37.4* | -5.0 | 31.6
CN(CC(=O)N1CCN(c2ccccc2)CC1)S(=O)(=O)c1cnc[nH]1 | 35.9* | 0.496 | 3.2 | -11.0 | -14.5
Cc1cc(/C=C(/C#N)c2nc3ccccc3[nH]2)c(C)n1-c1cccc([N+](=O)[O-])c1 | 9.8 | -10.6* | 34.4* | -19.0 | .
O=C(O)CCSCCC(=O)O | 6.8 | 0.366 | 33.5* | 7.0 | -33.7
COc1ccc(OC)c(C(=O)c2ccccc2)c1 | . | -0.371 | . | . | .
Cc1cc2n(n1)C(c1ccc(N(C)C)cc1)Nc1ccccc1-2 (configuration not stated) | 23.1 | -7.18* | -1.6 | 5.0 | -3.4
CCOC(=O)C1C(=O)NC(SC)=C(C#N)C1c1ccccc1F (configuration not stated) | 4.4 | -4.85* | -7.4 | 2.0 | 8.3
COc1ccc(OC)c(Nc2nc(-c3cccs3)cs2)c1 | 13.1 | 0.274 | -0.8 | -17.0 | 61.5*
Nc1nc(SCC(=O)Nc2ccccc2Sc2ccccc2)n[nH]1 | 6.5 | -0.051 | -3.5 | -1.0 | .
CC(C)[C@@H]1CC[C@@H](C)c2c(-c3ccccc3)n[nH]c21 | 40.7* | -1.08 | 4.6 | 1.0 | .
Cc1ccc2cc(CN(Cc3ccc4c(c3)OCO4)Cc3nnnn3Cc3ccco3)c(=O)[nH]c2c1 | 30.3* | -6.69* | 11.0 | -13.0 | 22.4
Cc1nn2c(-n3ccnc3C)c3c(nc2c1-c1ccccc1)CCC3 | 10.2 | 0.283 | -4.2 | 7.0 | .
Cc1cc(C(C)(C)C)oc1C(=O)N(CC(=O)NC1CCCC1)Cc1ccccc1Cl | 30.8* | -3.62 | -5.8 | -15.0 | .
